According to article PMC4893941 (Journal of medicinal chemistry, 2016):

How the values were obtained:
human glioma T98G cells = assay: Time-dependent cellular uptake; assay type: cell-based; conditions: 10 μM; for cellular uptake after 24 h, fold higher than 7: relative to BODIPY 7
In short: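 T98G glioma cells were seeded at 15 000/well in EMEM with 10% FBS and grown 24 h. They were then exposed to 10 μM test compound for 0, 1, 2, 4, 8 or 24 h, PBS-washed and lysed in 0.25% Triton X-100/PBS. Fluorescence at 485/590 nm was read against compound standard curves (0.3125–10 μM). Cell number came from a CyQuant cell standard curve, and uptake was expressed as nM per cell.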

[1] = system: human hCMEC/D3 brain endothelial cell monolayers; assay: BBB permeability across hCMEC/D3 cell monolayers; assay type: in vitro ADME; conditions: hCMEC/D3 monolayer; for Pe (permeability coefficient): 50 μM in transport buffer, 0–45 min
In short: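 hCMEC/D3 cells were grown 48 h on 0.4 μm PET Transwell inserts in EBM-2 with 5% FBS, hydrocortisone, ascorbate, lipid concentrate, HEPES and bFGF. Monolayers were checked by microscopy. Test compound or lucifer yellow (50 μM) in HBSS/HEPES/pyruvate transport buffer was added to the upper chamber at 37 °C. Inserts were moved to fresh buffer at 10 and 25 min, and the lower chamber was sampled at 10, 25 and 45 min. Fluorescence was read at 485/590 nm (compound) or 425/538 nm (LY) against standard curves. Pe came from clearance-slope fits, cell inserts minus cell-free inserts, in triplicate.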

[2] = Octanol–water partition coefficients; assay type: physicochemical; conditions: 1-octanol/water partition, UV–vis absorbance
In short: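 Octanol and water were mutually presaturated. A 64 μM stock of test compound in water-saturated octanol was vortexed 10 min with water. After phase separation, the octanol layer was diluted and its UV–vis absorbance read. log P was calculated from octanol absorbance before versus after partitioning and the water/octanol phase volumes.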

| Pe (permeability coefficient) [1] | log P [2] | Pe relative to LY ([1]; relative to lucifer yellow) [fold] | Substance | cellular uptake at 24 h (human glioma T98G cells) [nM/cell] | cellular uptake after 24 h, fold higher than 7 (human glioma T98G cells) |
| --- | --- | --- | --- | --- | --- |
| 5.4 ± 0.6 × 10^−5 cm/s | 1.93 | – | 8-(1,2-Carboranyl-1-thio)-3-chloro-2-ethyl-1,3,6,7-tetramethyl-BODIPY [6b] | 0.46 ± 0.06 | 135 fold |
| 2.6 ± 0.9 × 10^−5 cm/s | 1.95 | – | 8-(1,2-Carboranyl-1-thio)-2-ethyl-1,3,6,7-tetramethyl-BODIPY [5b] | 1.5 ± 0.05 | about 436 fold |
| 2.2 ± 0.8 × 10^−5 cm/s | – | – | lucifer yellow [LY, reference compound] | – | – |
| 16.4 ± 3.3 × 10^−5 cm/s | 1.50 | 7 | 8-(1,2-Carboranyl-1-thio)-BODIPY [1b] | 0.23 ± 0.05 | 67 fold |
| 6.0 ± 1.0 × 10^−5 cm/s | 1.69 | – | 8-(1,2-Carboranyl-1-thio)-1,3-dimethyl-BODIPY [2b] | 0.36 ± 0.03 | 106 fold |
| – | 2.11 | – | 8-[4-(2-Methyl-1,2-carboranyl)methylphenyl]-BODIPY [compound 4] | 0.41 ± 0.03 | 118 fold |
